Data as given in ChEMBL document CHEMBL3407339, “A novel series of thiazolyl-pyrazoline derivatives: synthesis and evaluation of antifungal activity, cytotoxicity and genotoxicity” (Eur J Med Chem, 2015).
Converted amounts (≈) assume the structure as drawn.

Key:
[1] = tested on: Nakaseomyces glabratus; assay: Antifungal activity against Candida glabrata clinical isolate after 48 hrs by broth microdilution assay; assay type: functional
How it was run: (§1)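 Broth microdilution of DMSO stocks serially diluted in sterile water (4 to 0.0039 mg/mL). Yeasts grown on SDA at 37 °C for 24 h, suspended in double-strength PDB at 10⁵ spores/mL. Incubated at 37 °C for 48 h, then sprayed with 0.5% aqueous TTC. MIC = lowest concentration inhibiting visible growth. Ketoconazole reference.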

[2] = tested on: Candida albicans; assay: Antifungal activity against Candida albicans ATCC 90028 after 48 hrs by broth microdilution assay; assay type: functional; details: ATCC 90028, 48 h; how it was run: as §1
[3] = tested on: Candida tropicalis; assay: Antifungal activity against Candida tropicalis NRLL Y 12968 after 48 hrs by broth microdilution assay; assay type: functional; details: NRLL Y 12968, 48 h; how it was run: as §1
[4] = tested on: Pichia kudriavzevii; assay: Antifungal activity against Candida krusei NRLL Y 7179 after 48 hrs by broth microdilution assay; assay type: functional; details: NRLL Y 7179, 48 h; how it was run: as §1
[5] = tested on: [Candida] zeylanoides; assay: Antifungal activity against Candida zeylanoides NRLL Y 1774 after 48 hrs by broth microdilution assay; assay type: functional; details: Dujonia zeylanoides, NRLL Y 1774, 48 h; how it was run: as §1
[6] = tested on: Candida parapsilosis; assay: Antifungal activity against Candida parapsilosis NRLL Y 12696 after 48 hrs by broth microdilution assay; assay type: functional; details: Lodderomyces parapsilosis, NRLL Y 12696, 48 h; how it was run: as §1
[7] = tested on: Aspergillus flavus; assay: Antifungal activity against Aspergillus flavus NRRL 980 after 72 hrs by broth microdilution assay; assay type: functional; details: NRRL 980, 72 h
How it was run: (§2)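 Compounds dissolved in DMSO, diluted in sterile distilled water from 4 to 0.0039 mg/mL. Molds grown on PDA at 25 °C for 5 days, suspended in double-strength PDB at 10⁵ spores/mL. Incubated at 25 °C for 72 h; mycelial growth read under stereo microscope. MIC = lowest concentration inhibiting visible growth. Ketoconazole reference.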

[8] = tested on: Aspergillus niger; assay: Antifungal activity against Aspergillus niger ATCC 1094 after 72 hrs by broth microdilution assay; assay type: functional; details: ATCC 1094, 72 h; how it was run: as §2
[9] = tested on: Aspergillus parasiticus; assay: Antifungal activity against Aspergillus parasiticus NRRL 465 after 72 hrs by broth microdilution assay; assay type: functional; details: NRRL 465, 72 h; how it was run: as §2
[10] = tested on: Fusarium solani; assay: Antifungal activity against Fusarium solani NRRL 13414 after 72 hrs by broth microdilution assay; assay type: functional; details: NRRL 13414, 72 h; how it was run: as §2
[11] = tested on: A549; assay: Antiproliferative activity against human A549 cells after 24 hrs by XTT assay; assay type: functional, cell-based; details: A549, 24 h
How it was run: (§3)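 A549 cells in RPMI and NIH/3T3 cells in DMEM, each with fetal calf serum, antibiotics and 7.5% NaHCO₃, at 37 °C, 5% CO₂. Seeded at 20,000 cells/well, 24 h, then compounds added in medium at 500–3.9 doses (final DMSO <0.1%) for 24 h. XTT read after 3 h at 480 nm (ref 680 nm). IC₅₀ by non-linear regression; triplicates; cisplatin control.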

[12] = Cytotoxicity against mouse NIH/3T3 cells after 24 hrs by XTT assay; assay type: cell-based; details: NIH3T3, 24 h; how it was run: as §3

MIC [1]	MIC [2]	MIC [3]	MIC [4]	MIC [5]	MIC [6]	MIC [7]	MIC [8]	MIC [9]	MIC [10]	IC50 [11]	SMILES	IC50 [12]
250 µg/mL (≈ 546 µM)	250 µg/mL (≈ 546 µM)	250 µg/mL (≈ 546 µM)	250 µg/mL (≈ 546 µM)	250 µg/mL (≈ 546 µM)	250 µg/mL (≈ 546 µM)	125 µg/mL (≈ 273 µM)	250 µg/mL (≈ 546 µM)	250 µg/mL (≈ 546 µM)	250 µg/mL (≈ 546 µM)	> 500 µg/mL	Fc1ccc(-c2csc(N3N=C(c4ccc(Cl)s4)CC3c3ccc(F)cc3)n2)cc1 (configuration not stated)	> 500 µg/mL
125 µg/mL (≈ 258 µM)	250 µg/mL (≈ 516 µM)	250 µg/mL (≈ 516 µM)	250 µg/mL (≈ 516 µM)	250 µg/mL (≈ 516 µM)	250 µg/mL (≈ 516 µM)	250 µg/mL (≈ 516 µM)	250 µg/mL (≈ 516 µM)	250 µg/mL (≈ 516 µM)	250 µg/mL (≈ 516 µM)	> 500 µg/mL	O=[N+]([O-])c1ccc(-c2csc(N3N=C(c4ccc(Cl)s4)CC3c3ccc(F)cc3)n2)cc1 (configuration not stated)	> 500 µg/mL
125 µg/mL (≈ 269 µM)	250 µg/mL (≈ 538 µM)	250 µg/mL (≈ 538 µM)	250 µg/mL (≈ 538 µM)	250 µg/mL (≈ 538 µM)	250 µg/mL (≈ 538 µM)	250 µg/mL (≈ 538 µM)	250 µg/mL (≈ 538 µM)	250 µg/mL (≈ 538 µM)	250 µg/mL (≈ 538 µM)	> 500 µg/mL	N#Cc1ccc(-c2csc(N3N=C(c4ccc(Cl)s4)CC3c3ccc(F)cc3)n2)cc1 (configuration not stated)	> 500 µg/mL
250 µg/mL (≈ 483 µM)	250 µg/mL (≈ 483 µM)	250 µg/mL (≈ 483 µM)	250 µg/mL (≈ 483 µM)	250 µg/mL (≈ 483 µM)	250 µg/mL (≈ 483 µM)	250 µg/mL (≈ 483 µM)	250 µg/mL (≈ 483 µM)	250 µg/mL (≈ 483 µM)	250 µg/mL (≈ 483 µM)	> 500 µg/mL	CS(=O)(=O)c1ccc(-c2csc(N3N=C(c4ccc(Cl)s4)CC3c3ccc(F)cc3)n2)cc1 (configuration not stated)	> 500 µg/mL
125 µg/mL (≈ 275 µM)	250 µg/mL (≈ 551 µM)	250 µg/mL (≈ 551 µM)	250 µg/mL (≈ 551 µM)	250 µg/mL (≈ 551 µM)	250 µg/mL (≈ 551 µM)	250 µg/mL (≈ 551 µM)	250 µg/mL (≈ 551 µM)	250 µg/mL (≈ 551 µM)	250 µg/mL (≈ 551 µM)	> 500 µg/mL	Cc1ccc(-c2csc(N3N=C(c4ccc(Cl)s4)CC3c3ccc(F)cc3)n2)cc1 (configuration not stated)	> 500 µg/mL
125 µg/mL (≈ 266 µM)	250 µg/mL (≈ 532 µM)	250 µg/mL (≈ 532 µM)	250 µg/mL (≈ 532 µM)	250 µg/mL (≈ 532 µM)	250 µg/mL (≈ 532 µM)	250 µg/mL (≈ 532 µM)	250 µg/mL (≈ 532 µM)	250 µg/mL (≈ 532 µM)	250 µg/mL (≈ 532 µM)	> 500 µg/mL	COc1ccc(-c2csc(N3N=C(c4ccc(Cl)s4)CC3c3ccc(F)cc3)n2)cc1 (configuration not stated)	103 µg/mL (≈ 219 µM)
125 µg/mL (≈ 258 µM)	250 µg/mL (≈ 517 µM)	250 µg/mL (≈ 517 µM)	250 µg/mL (≈ 517 µM)	250 µg/mL (≈ 517 µM)	250 µg/mL (≈ 517 µM)	250 µg/mL (≈ 517 µM)	250 µg/mL (≈ 517 µM)	250 µg/mL (≈ 517 µM)	250 µg/mL (≈ 517 µM)	> 500 µg/mL	Fc1ccc(C2CC(c3ccc(Cl)s3)=NN2c2nc(-c3ccc4c(c3)OCO4)cs2)cc1 (configuration not stated)	73.8 µg/mL (≈ 152 µM)
125 µg/mL (≈ 298 µM)	500 µg/mL (≈ 1190 µM)	500 µg/mL (≈ 1190 µM)	500 µg/mL (≈ 1190 µM)	500 µg/mL (≈ 1190 µM)	500 µg/mL (≈ 1190 µM)	250 µg/mL (≈ 596 µM)	250 µg/mL (≈ 596 µM)	250 µg/mL (≈ 596 µM)	250 µg/mL (≈ 596 µM)	> 500 µg/mL	Cc1ccc(C2=NN(c3nc(-c4ccccc4)cs3)C(c3ccc(F)cc3)C2)s1 (configuration not stated)	> 500 µg/mL
125 µg/mL (≈ 286 µM)	250 µg/mL (≈ 571 µM)	250 µg/mL (≈ 571 µM)	250 µg/mL (≈ 571 µM)	250 µg/mL (≈ 571 µM)	250 µg/mL (≈ 571 µM)	250 µg/mL (≈ 571 µM)	250 µg/mL (≈ 571 µM)	250 µg/mL (≈ 571 µM)	250 µg/mL (≈ 571 µM)	125 µg/mL (≈ 286 µM)	Cc1ccc(C2=NN(c3nc(-c4ccc(F)cc4)cs3)C(c3ccc(F)cc3)C2)s1 (configuration not stated)	> 500 µg/mL
125 µg/mL (≈ 275 µM)	250 µg/mL (≈ 551 µM)	250 µg/mL (≈ 551 µM)	250 µg/mL (≈ 551 µM)	250 µg/mL (≈ 551 µM)	250 µg/mL (≈ 551 µM)	250 µg/mL (≈ 551 µM)	250 µg/mL (≈ 551 µM)	250 µg/mL (≈ 551 µM)	250 µg/mL (≈ 551 µM)	> 500 µg/mL	Cc1ccc(C2=NN(c3nc(-c4ccc(Cl)cc4)cs3)C(c3ccc(F)cc3)C2)s1 (configuration not stated)	> 500 µg/mL
125 µg/mL (≈ 251 µM)	250 µg/mL (≈ 502 µM)	250 µg/mL (≈ 502 µM)	250 µg/mL (≈ 502 µM)	250 µg/mL (≈ 502 µM)	250 µg/mL (≈ 502 µM)	250 µg/mL (≈ 502 µM)	250 µg/mL (≈ 502 µM)	250 µg/mL (≈ 502 µM)	250 µg/mL (≈ 502 µM)	> 500 µg/mL	Cc1ccc(C2=NN(c3nc(-c4ccc(Br)cc4)cs3)C(c3ccc(F)cc3)C2)s1 (configuration not stated)	> 500 µg/mL
125 µg/mL (≈ 269 µM)	250 µg/mL (≈ 538 µM)	250 µg/mL (≈ 538 µM)	250 µg/mL (≈ 538 µM)	250 µg/mL (≈ 538 µM)	250 µg/mL (≈ 538 µM)	250 µg/mL (≈ 538 µM)	250 µg/mL (≈ 538 µM)	250 µg/mL (≈ 538 µM)	250 µg/mL (≈ 538 µM)	16.7 µg/mL (≈ 35.9 µM)	Cc1ccc(C2=NN(c3nc(-c4ccc([N+](=O)[O-])cc4)cs3)C(c3ccc(F)cc3)C2)s1 (configuration not stated)	15.6 µg/mL (≈ 33.6 µM)
250 µg/mL (≈ 577 µM)	500 µg/mL (≈ 1150 µM)	500 µg/mL (≈ 1150 µM)	500 µg/mL (≈ 1150 µM)	500 µg/mL (≈ 1150 µM)	500 µg/mL (≈ 1150 µM)	250 µg/mL (≈ 577 µM)	250 µg/mL (≈ 577 µM)	250 µg/mL (≈ 577 µM)	250 µg/mL (≈ 577 µM)	> 500 µg/mL	Cc1ccc(-c2csc(N3N=C(c4ccc(C)s4)CC3c3ccc(F)cc3)n2)cc1 (configuration not stated)	> 500 µg/mL
250 µg/mL (≈ 556 µM)	500 µg/mL (≈ 1110 µM)	500 µg/mL (≈ 1110 µM)	500 µg/mL (≈ 1110 µM)	500 µg/mL (≈ 1110 µM)	500 µg/mL (≈ 1110 µM)	250 µg/mL (≈ 556 µM)	250 µg/mL (≈ 556 µM)	250 µg/mL (≈ 556 µM)	250 µg/mL (≈ 556 µM)	184 µg/mL (≈ 408 µM)	COc1ccc(-c2csc(N3N=C(c4ccc(C)s4)CC3c3ccc(F)cc3)n2)cc1 (configuration not stated)	146 µg/mL (≈ 326 µM)
250 µg/mL (≈ 539 µM)	250 µg/mL (≈ 539 µM)	250 µg/mL (≈ 539 µM)	250 µg/mL (≈ 539 µM)	250 µg/mL (≈ 539 µM)	250 µg/mL (≈ 539 µM)	250 µg/mL (≈ 539 µM)	250 µg/mL (≈ 539 µM)	250 µg/mL (≈ 539 µM)	250 µg/mL (≈ 539 µM)	173 µg/mL (≈ 374 µM)	Cc1ccc(C2=NN(c3nc(-c4ccc5c(c4)OCO5)cs3)C(c3ccc(F)cc3)C2)s1 (configuration not stated)	125 µg/mL (≈ 270 µM)
250 µg/mL (≈ 513 µM)	250 µg/mL (≈ 513 µM)	250 µg/mL (≈ 513 µM)	250 µg/mL (≈ 513 µM)	250 µg/mL (≈ 513 µM)	250 µg/mL (≈ 513 µM)	250 µg/mL (≈ 513 µM)	250 µg/mL (≈ 513 µM)	250 µg/mL (≈ 513 µM)	250 µg/mL (≈ 513 µM)	> 500 µg/mL	Cc1ccc(C2=NN(c3nc(-c4ccc(C(F)(F)F)cc4)cs3)C(c3ccc(F)cc3)C2)s1 (configuration not stated)	> 500 µg/mL

SMILES	MIC [1]	MIC [2]	MIC [3]	MIC [4]	MIC [5]	MIC [6]	MIC [7]	MIC [8]	MIC [9]	MIC [10]	IC50 [11]	IC50 [12]
CC(=O)N1CCN(c2ccc(OCC3COC(Cn4ccnc4)(c4ccc(Cl)cc4Cl)O3)cc2)CC1 (configuration not stated) [KETOCONAZOLE]	62.5 µg/mL (≈ 118 µM)	62.5 µg/mL (≈ 118 µM)	125 µg/mL (≈ 235 µM)	125 µg/mL (≈ 235 µM)	250 µg/mL (≈ 470 µM)	15.6 µg/mL (≈ 29.4 µM)	15.6 µg/mL (≈ 29.4 µM)	31.2 µg/mL (≈ 58.8 µM)	7.81 µg/mL (≈ 14.7 µM)	62.5 µg/mL (≈ 118 µM)		
